# Columns and labels:
# hD4 = target: T1, hD4 (Homo sapiens, UniProt P21917); experiment: radioligand competition, [3H]N-methylspiperone; format: binding; details: Cheng-Prusoff
# T1 sequence (P21917 1-419): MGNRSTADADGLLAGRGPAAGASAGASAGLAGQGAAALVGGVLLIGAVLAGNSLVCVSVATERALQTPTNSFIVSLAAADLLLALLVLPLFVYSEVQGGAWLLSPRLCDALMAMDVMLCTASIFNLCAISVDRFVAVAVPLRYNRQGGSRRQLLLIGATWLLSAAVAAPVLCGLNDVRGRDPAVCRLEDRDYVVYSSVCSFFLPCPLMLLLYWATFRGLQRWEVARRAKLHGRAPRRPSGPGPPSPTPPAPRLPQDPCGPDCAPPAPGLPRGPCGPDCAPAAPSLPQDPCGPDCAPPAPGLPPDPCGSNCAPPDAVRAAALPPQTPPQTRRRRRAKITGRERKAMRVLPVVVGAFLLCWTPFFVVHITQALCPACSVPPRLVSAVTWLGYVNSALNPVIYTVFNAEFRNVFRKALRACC
# How it was run: (§1)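 Radioligand displacement used [3H]N-methylspiperone at human D3 or D4 receptors stably expressed in HEK293 cells. Samples were run in triplicate. IC50 values were converted to Ki with the Cheng–Prusoff equation and given as pKi (−logKi).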
# α1d-AR = target: T2, α1d-AR (Homo sapiens, UniProt P25100); experiment: radioligand competition, [3H]prazosin; format: binding; details: Cheng-Prusoff
# T2 sequence (P25100 1-572): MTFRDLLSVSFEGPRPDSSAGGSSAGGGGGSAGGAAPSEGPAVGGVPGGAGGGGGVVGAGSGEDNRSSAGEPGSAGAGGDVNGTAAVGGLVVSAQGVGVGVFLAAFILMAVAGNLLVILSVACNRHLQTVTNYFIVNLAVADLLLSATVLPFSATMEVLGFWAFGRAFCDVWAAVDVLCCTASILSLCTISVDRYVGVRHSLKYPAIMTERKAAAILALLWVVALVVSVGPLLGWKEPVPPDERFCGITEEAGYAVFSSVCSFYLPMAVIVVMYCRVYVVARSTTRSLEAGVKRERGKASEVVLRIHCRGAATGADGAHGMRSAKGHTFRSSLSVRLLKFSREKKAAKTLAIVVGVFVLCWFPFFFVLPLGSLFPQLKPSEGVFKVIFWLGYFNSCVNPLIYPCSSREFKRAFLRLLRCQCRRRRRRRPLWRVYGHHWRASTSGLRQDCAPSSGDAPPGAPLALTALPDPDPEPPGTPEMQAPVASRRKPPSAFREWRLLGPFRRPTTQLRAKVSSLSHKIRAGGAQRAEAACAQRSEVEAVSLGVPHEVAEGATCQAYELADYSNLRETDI
# How it was run: (§2)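 Binding was measured with [3H]prazosin on cloned human α1-adrenoceptor subtypes expressed in CHO cells. Each experiment was run in triplicate.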
# α1b-AR = target: T3, α1b-AR (Homo sapiens, UniProt P35368); experiment: radioligand competition, [3H]prazosin; format: binding; details: Cheng-Prusoff
# T3 sequence (P35368 1-520): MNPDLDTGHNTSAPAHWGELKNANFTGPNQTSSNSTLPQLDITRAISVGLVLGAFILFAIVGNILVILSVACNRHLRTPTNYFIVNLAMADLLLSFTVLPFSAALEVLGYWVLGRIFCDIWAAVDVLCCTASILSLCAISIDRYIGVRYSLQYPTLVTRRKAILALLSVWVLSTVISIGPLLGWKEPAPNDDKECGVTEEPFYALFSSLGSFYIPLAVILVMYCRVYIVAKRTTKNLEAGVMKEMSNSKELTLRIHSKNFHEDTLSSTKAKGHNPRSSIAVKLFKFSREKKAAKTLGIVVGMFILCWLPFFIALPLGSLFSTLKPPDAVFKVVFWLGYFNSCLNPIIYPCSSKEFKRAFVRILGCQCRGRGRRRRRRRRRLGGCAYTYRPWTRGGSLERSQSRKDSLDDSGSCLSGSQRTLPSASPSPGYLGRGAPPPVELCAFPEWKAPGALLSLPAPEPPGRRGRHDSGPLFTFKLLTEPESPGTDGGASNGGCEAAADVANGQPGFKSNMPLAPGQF
# How it was run: as §2
# α1a-AR = target: T4, α1a-AR (Homo sapiens, UniProt P35348); experiment: radioligand competition, [3H]prazosin; format: binding; details: Cheng-Prusoff
# T4 sequence (P35348 1-466): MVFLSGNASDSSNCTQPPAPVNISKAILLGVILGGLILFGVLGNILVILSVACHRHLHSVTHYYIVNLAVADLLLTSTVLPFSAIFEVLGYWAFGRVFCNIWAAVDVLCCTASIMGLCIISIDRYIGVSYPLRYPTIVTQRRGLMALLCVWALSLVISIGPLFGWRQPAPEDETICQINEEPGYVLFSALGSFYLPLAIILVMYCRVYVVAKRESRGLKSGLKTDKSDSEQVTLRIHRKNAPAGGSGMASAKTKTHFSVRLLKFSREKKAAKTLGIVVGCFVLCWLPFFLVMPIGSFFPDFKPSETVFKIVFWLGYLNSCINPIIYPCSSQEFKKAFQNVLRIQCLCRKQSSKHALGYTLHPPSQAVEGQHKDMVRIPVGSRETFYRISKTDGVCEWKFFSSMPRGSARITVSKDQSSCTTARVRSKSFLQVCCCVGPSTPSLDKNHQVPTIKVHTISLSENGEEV
# How it was run: as §2
# 5-HT1A [1] = target: T5, 5-HT1A (Homo sapiens, UniProt P08908); experiment: radioligand competition, [3H]8-OH-DPAT; format: binding; details: Cheng-Prusoff
# T5 sequence (P08908 1-422): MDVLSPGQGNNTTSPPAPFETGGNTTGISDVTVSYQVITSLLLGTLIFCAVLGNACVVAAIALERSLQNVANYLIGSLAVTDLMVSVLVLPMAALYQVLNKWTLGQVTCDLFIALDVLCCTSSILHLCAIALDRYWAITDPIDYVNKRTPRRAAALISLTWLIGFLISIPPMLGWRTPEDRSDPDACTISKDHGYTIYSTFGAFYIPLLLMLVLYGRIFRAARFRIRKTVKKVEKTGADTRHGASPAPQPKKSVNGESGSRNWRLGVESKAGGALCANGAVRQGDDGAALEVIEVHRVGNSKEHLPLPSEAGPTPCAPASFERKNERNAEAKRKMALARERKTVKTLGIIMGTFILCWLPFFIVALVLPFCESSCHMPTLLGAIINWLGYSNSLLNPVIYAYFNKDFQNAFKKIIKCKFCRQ
# How it was run: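 Human cloned 5-HT1A receptors expressed in HeLa cells were labelled with [3H]8-OH-DPAT and displaced by the test compound. Each experiment was run in triplicate.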
# hD3 [2] = target: T6, hD3 (Homo sapiens, UniProt P35462); experiment: radioligand competition, [3H]N-methylspiperone; format: binding; details: Cheng-Prusoff
# How it was run: as §1
# D1 = D1 (Homo sapiens, UniProt P21728); experiment: cAMP assay; format: cell-based; details: antagonist
# hD3 [3] = target: T6, hD3; experiment: mitogenesis assay; format: cell-based; details: full agonist
# 5-HT1A [4] = target: T5, 5-HT1A; experiment: […]GTPγS binding; format: biochemical; details: agonist
# T6 sequence (P35462 whole entry): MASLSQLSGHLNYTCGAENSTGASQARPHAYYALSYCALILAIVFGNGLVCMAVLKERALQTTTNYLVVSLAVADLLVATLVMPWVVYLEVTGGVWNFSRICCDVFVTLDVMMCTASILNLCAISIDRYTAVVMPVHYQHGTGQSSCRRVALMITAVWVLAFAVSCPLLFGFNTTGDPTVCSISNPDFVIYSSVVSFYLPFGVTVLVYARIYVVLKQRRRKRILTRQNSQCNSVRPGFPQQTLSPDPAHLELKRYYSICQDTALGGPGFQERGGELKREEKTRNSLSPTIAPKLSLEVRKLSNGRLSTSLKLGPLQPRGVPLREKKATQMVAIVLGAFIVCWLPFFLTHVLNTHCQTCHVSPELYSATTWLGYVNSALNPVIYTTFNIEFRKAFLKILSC
# Sequence of D1 (P21728 whole entry): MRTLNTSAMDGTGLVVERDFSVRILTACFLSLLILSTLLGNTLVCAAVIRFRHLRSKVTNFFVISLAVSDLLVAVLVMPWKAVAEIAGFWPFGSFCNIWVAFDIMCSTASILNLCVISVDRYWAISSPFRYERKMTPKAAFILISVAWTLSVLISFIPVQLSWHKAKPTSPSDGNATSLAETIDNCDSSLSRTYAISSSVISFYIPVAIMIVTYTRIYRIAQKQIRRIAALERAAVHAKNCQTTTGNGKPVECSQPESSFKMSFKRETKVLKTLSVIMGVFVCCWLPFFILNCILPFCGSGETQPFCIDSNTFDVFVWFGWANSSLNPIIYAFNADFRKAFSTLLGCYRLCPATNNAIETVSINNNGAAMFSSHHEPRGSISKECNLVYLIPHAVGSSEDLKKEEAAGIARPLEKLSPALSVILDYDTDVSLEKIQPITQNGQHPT
SMILES,"pKi, human cloned receptor / D4 (hD4)","pKi, human cloned receptor / α1 ^d (α1d-AR)","pKi, human cloned receptor / D2 (α1b-AR)","pKi, human cloned receptor / α1 ^a (α1a-AR)","pKi, human cloned receptor / 5-HT1A (5-HT1A [1])","pKi, human cloned receptor / D3 (hD3 [2])",Functional profile of 8 / pEC50 (pIC50) (D1),"pKi, human cloned receptor / α1 ^a (α1b-AR)",Functional profile of 8 / pEC50 (pIC50) (hD3 [3]),Functional profile of 8 / pEC50 (pIC50) (5-HT1A [4]),"pKi, human cloned receptor / D3 (α1d-AR)","pKi, human cloned receptor / D3 (α1b-AR)","pKi, human cloned receptor / D3 (α1a-AR)"
"COc1cccc(OCCNCC2COCC(c3ccccc3)(c3ccccc3)O2)c1 (centres unmarked) [compound 7, N-((6,6-Diphenyl-1,4-dioxan-2-yl)methyl)-2-(3-methoxyphenoxy)ethanamine]",6.45,6.98,< 6,6.41,8.91,7.37,–,–,–,–,–,–,–
"Oc1cccc(OCCNCC2COCC(c3ccccc3)(c3ccccc3)O2)c1 (centres unmarked) [compound 8, 3-(2-(((6,6-Diphenyl-1,4-dioxan-2-yl)methyl)amino)ethoxy)phenol]",–,6.56,–,< 6,–,–,5.49 ± 0.10,< 6,8.99 ± 0.09,8.28 ± 0.15,–,–,–
"COc1ccc(OCCNCC2COCC(c3ccccc3)(c3ccccc3)O2)cc1OC (centres unmarked) [compound 12, 2-(3,4-Dimethoxyphenoxy)-N-((6,6-diphenyl-1,4-dioxan-2-yl)methyl)ethanamine]",5.84,–,–,–,7.71,6.10,–,–,–,–,< 6,< 6,< 6
"c1ccc(OCCNCC2COCC(c3ccccc3)(c3ccccc3)O2)cc1 (centres unmarked) [compound 4, N-((6,6-diphenyl-1,4-dioxan-2-yl)methyl)-2-phenoxyethan-1-amine]",–,–,–,–,–,7.92,–,–,–,–,–,–,–
"Oc1ccc(OCCNCC2COCC(c3ccccc3)(c3ccccc3)O2)cc1 (centres unmarked) [compound 10, 10]",6.49,7.01,< 6,6.56,7.59,7.37,–,–,–,–,–,–,–
"COc1cccc(OC)c1OCCNCC1COCC(c2ccccc2)(c2ccccc2)O1 (centres unmarked) [compound 2, 2]",5.77,–,–,–,–,6.34,–,–,–,–,–,–,–
"COc1ccc(OCCNCC2COCC(c3ccccc3)(c3ccccc3)O2)cc1 (centres unmarked) [compound 9, N-((6,6-Diphenyl-1,4-dioxan-2-yl)methyl)-2-(4-methoxyphenoxy)ethanamine]",6.45,–,–,–,7.17,6.41,–,–,–,–,< 6,< 6,< 6
"c1ccc(C2(c3ccccc3)COCC(CNCCOc3ccc4c(c3)OCO4)O2)cc1 (centres unmarked) [compound 13, 2-(Benzo[d][1,3]dioxol-5-yloxy)-N-((6,6-diphenyl-1,4-dioxan-2-yl)methyl)ethanamine]",6.79,6.81,< 6,6.32,8.04,6.99,–,–,–,–,–,–,–
"COc1cccc(OCCNCC2COCC(c3ccccc3)(c3ccccc3)O2)c1OC (centres unmarked) [compound 11, 2-(2,3-Dimethoxyphenoxy)-N-((6,6-diphenyl-1,4-dioxan-2-yl)methyl)ethanamine]",6.87,–,–,–,–,6.79,–,–,–,–,–,–,–

# From article PMC8378419 (ACS chemical neuroscience, 2019)
